Compound activity: PubChem, The Scripps Research Institute Molecular Screening Center
Compounds with a hit are over-represented: about 4.7% of the library has one in this group of screens.
AHR act – AHR activators, primary screen, cell-based, luminescence, luciferase reporter, human; AHR-responsive luciferase reporter cells; Aryl hydrocarbon receptor (Homo sapiens), P35869; activation, % at 5 µM; AID 2796, 2010; 320,000 tested, 2.5% active; in the data active means activation above about 47%
HTR2A ag – mouse Htr2a agonists via beta-arrestin recruitment, primary screen, cell-based, luminescence | 5-hydroxytryptamine receptor 2A (Mus musculus), P35363 | 360,000 tested, 0.66% active | activation, % at 7.6 µM | CHO-K1 mHTR2A beta-arrestin complementation; percent of 30 µM serotonin response | AID 624169, 2012;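 active means activation above a run cutoff, the mean activation of all tested compounds plus 3 SD, cut at about 14% in these data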
FXN GAA850 act – FXN promoter activators, primary screen, cell-based, luciferase luminescence, HEK293 lucGAA850 | 360,000 tested, 0.56% active | AID 540364, 2011 | HEK293 lucGAA850 FXN promoter luciferase reporter, 24 h; percent of 10 µM SAHA response | activation, % at 6 µM;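 active means activation above the average of all compounds screened plus 3 SD, cutoff fixed separately per campaign, cut at about 7.5% in these data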
MC4R ag barr – MC4R agonists recruiting beta-arrestin, primary screen, cell-based, luminescence, agonist arm of biased-ligand search | 360,000 tested, 0.98% active | U2OS MC4R beta-arrestin complementation; percent of melanotan II response, DMSO zero | activation, % at 8.9 µM;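 active means activation above a per-plate cutoff, the mean activation of sample wells on that plate plus 3 SD, cut at about 8% in these data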
Target sequence (P32245 whole entry, looked up): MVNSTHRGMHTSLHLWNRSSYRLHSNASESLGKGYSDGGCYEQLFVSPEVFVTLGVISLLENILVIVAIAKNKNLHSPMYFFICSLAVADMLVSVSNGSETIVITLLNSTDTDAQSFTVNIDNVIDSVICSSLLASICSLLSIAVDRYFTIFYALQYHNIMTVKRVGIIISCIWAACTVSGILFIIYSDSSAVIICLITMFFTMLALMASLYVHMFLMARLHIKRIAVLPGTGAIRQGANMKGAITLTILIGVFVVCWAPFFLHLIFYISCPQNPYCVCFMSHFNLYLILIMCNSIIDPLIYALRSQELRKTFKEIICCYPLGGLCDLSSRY
MC4R antagonist – MC4R antagonists of cAMP signaling, primary screen, cell-based, TR-FRET, antagonist arm of biased-ligand search. Melanocortin receptor 4 (Homo sapiens), P32245. MC4R-expressing cells, MTII-stimulated cAMP, LANCE TR-FRET. inhibition, % at 6.5 µM. 360,000 tested, 0.48% active. AID 540295, 2011;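 active means inhibition above its plate's cutoff, the mean of tested wells on that plate plus 3 SD, cut at about 29% in these data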
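Material: human MC4R-expressing U2OS cells. Probe or stimulus: Melanotan II challenge. Dosing: 6.5 µM single dose. Times: 30-min compound, 1-h challenge, 1-h detection, room temperature. Technique: TR-FRET with Eu-cAMP and labeled anti-cAMP, 671 nm. Replication: singlicate.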
GAA30 FXN cntr – GAA30 FXN promoter activators, confirmation, counter-screen for GAA850 frataxin promoter activator project, cell-based, luminescence, HEK293, lucGAA30, triplicate; shares compounds with FXN GAA850 act; HEK293 lucGAA30 FXN promoter luciferase, 24 h; DMSO = 0%, 5 µM ipriflavone = 100%; activation, % at 6 µM; 1,900 tested, 66% active;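 active means mean activation above the mean of solvent-only control wells plus 3 SD, cut at about 22% in these data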;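 further: counterscreen of GAA850 promoter hits where activity marks nonselective or luminescence artifacts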
FXN GAA850 conf – FXN GAA850 promoter activators in reporter cells, confirmation, cell-based, luminescence, HEK293 lucGAA850, triplicate; shares compounds with FXN GAA850 act; HEK293 lucGAA850 FXN promoter luciferase reporter, 24 h; 100% = activation by SAHA; activation, % at 6 µM; 1,900 tested, 86% active; AID 588351, 2011;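 active means mean activation above a set limit taken from the primary screen, cut at about 8% in these data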
Hits are given with their value; n = inactive; x = no result given.

SMILES	AHR act	HTR2A ag	FXN GAA850 act	MC4R ag barr	MC4R antagonist	GAA30 FXN cntr	FXN GAA850 conf
O=C(C=C=Nc1ccccc1)C(=O)N=C=Cc1ccccc1	n	n	8.7	n	n	27.1	29.2
CCc1nc2c(OCC3COc4ccccc4O3)cccn2c1N(C)C(=O)c1cccs1 (stereo not drawn)	x	n	n	n	n	x	x
Clc1ccc(-c2onc3c2CCCC3)cc1	n	n	n	n	n	x	x
Cc1noc(C)c1COc1ccccc1C(=O)NNC(=O)C(C)Oc1ccccc1F (stereo not drawn)	n	n	n	n	n	x	x
COc1ccc2c(CC(=O)Nc3nc(C)cs3)coc2c1	n	n	n	n	n	x	x
Cn1ccc2c(-c3cccc(C=O)c3)cc3c(c21)C1CCC3O1 (stereo not drawn)	x	n	x	x	x	x	x
CCNc1nc(N)nc(-c2cc(Cl)ccc2O)n1	n	n	17	n	n	151	93
CC(/C=C/c1ccco1)=N/NC(=O)OC(C)(C)C	n	n	8.8	n	n	68	27
C[C@H](CO)N1C[C@H](C)[C@H](CN(C)C(=O)c2ccccc2)OCc2ccccc2-c2c(n(C)c3ccccc23)C1=O	x	n	8.5	n	n	n	n
CC(C)(C)c1ccc(NC(=O)COc2ccc(-n3ccnc3)cc2)cc1	n	n	n	n	n	x	x
C[C@@]12C(=O)N(c3cccc(F)c3)C(=O)N1[C@H](c1ccc(Cl)cc1)[C@@H]1C(=O)N(C3CCCCC3)C(=O)[C@@H]12	n	n	11	n	n	n	n
CCN(CC)S(=O)(=O)c1ccc2c(c1)C(=NO)c1cc(S(=O)(=O)N(CC)CC)ccc1-2	n	n	10	n	n	n	19
CC[C@@]12C(=O)N(c3cccc(Br)c3)C(=O)N1[C@H](c1ccc(OC)cc1)[C@@H]1C(=O)N(C(C)(C)C)C(=O)[C@@H]12	n	n	11.0	n	n	39.1	9.2
CN(C(=O)c1cccc(COc2ccc(Cl)cc2Cl)c1)c1ccccc1	n	n	8.3	n	n	102	39
O=C1[C@H]2[C@@H](c3ccc(F)cc3)N3C(=O)N(c4ccccc4)C(=O)[C@@]3(Cc3ccccc3)[C@H]2C(=O)N1C1CCCCC1	n	n	10	n	n	23	n
O=C(NCc1ccco1)c1ccc(Cn2c(=O)c3ccccc3n(Cc3ccc(Cl)cc3)c2=O)cc1	n	n	13.9	n	n	22.1	14.0
O=C(N/N=C/c1c[nH]c2ccccc12)c1cccc(O)c1	n	n	n	n	n	x	x
CCCN1C(=O)/C(=C/c2cc(C)n(C)c2C)SC1=Nc1ccc(OC)cc1	n	n	15	n	n	n	12
O=C(O)c1ccc(-c2nc(-c3ccc(Cl)cc3Cl)cs2)cc1	n	n	8.2	n	n	113	44
CC(C)Cc1ccc(C(C)C(N)=NCCc2ccccc2)cc1 (stereo not drawn)	x	n	11	n	n	n	36
CCOC(=O)CSc1nc(N)c(C#N)cc1C#N	n	n	11	n	n	52	30
Cc1cccc(NC(=O)Nc2ccccc2[N+](=O)[O-])n1	n	n	9.3	n	n	67	25
Clc1nssc1=Nc1ccccc1	x	n	n	n	n	x	x
C=C1C(=O)O[C@H]2[C@H]1[C@H](OC(=O)/C(C)=C\C)C[C@]1(CO1)[C@@H]1[C@H](OC(C)=O)C=C(C)[C@]21O	x	n	11.9	n	n	n	17.3
O=C(NC12CC3CC(CC(C3)C1)C2)c1ccccc1	n	n	n	n	n	x	x
SMILES	AHR act	HTR2A ag	FXN GAA850 act	MC4R ag barr	MC4R antagonist	GAA30 FXN cntr	FXN GAA850 conf
N#Cc1ccccc1Cn1c(=O)n(Cc2ccc(C(=O)NCc3ccco3)cc2)c(=O)c2sccc21	n	n	11.8	n	n	22.5	7.8
CCOC(=O)[C@@H](NC(=O)/C=C/[C@H]1O[C@@H](n2ccc(=O)[nH]c2=O)[C@H](O)[C@@H]1O)C(C)C	x	n	x	x	x	x	x
CCOC(=O)C(=O)C1=C(N2CCOCC2)/C(=C\c2ccc(F)cc2)CC1	n	n	7.6	n	n	n	9.0
O=CN1CCN(C(=O)c2ccc(-c3nc4ccccc4s3)s2)CC1	n	n	n	n	n	x	x
O=C(Nc1cc(Br)ccc1O)c1cc(-c2ccc3c(c2)OCO3)on1	n	n	n	n	n	x	x
O=c1nc(N/N=C/c2c[nH]c3ccccc23)cn[nH]1	n	n	7.8	n	n	103	24
O=C1C2C3C=CC(C4CC34)C2C(=O)N1/N=C/c1ccc([N+](=O)[O-])o1 (stereo not drawn)	n	n	9.6	n	n	n	12
COC(=O)c1ccc(COc2ccc(C)cc2[N+](=O)[O-])o1	n	n	n	n	n	x	x
Cc1ccc(OCCOc2ccc(Cl)cc2Cl)c([N+](=O)[O-])n1	n	n	n	n	n	x	x
COc1cc2ccccc2cc1C(=O)Nc1ccccc1Cl	52.9	n	8.2	n	n	120.6	39.3
CC1(Cc2ccc(C(F)(F)F)o2)C(=O)Nc2cc(-c3ccc(F)cc3F)ccc21 (stereo not drawn)	x	n	9.2	n	n	n	13.1
O=S1(=O)CC(N2CCCCC2)CN1Cc1cn(Cc2ccc(C(F)(F)F)cc2)nn1 (stereo not drawn)	x	n	x	x	x	x	x
C/C(=N\NC(=O)C(c1ccccc1)c1ccccc1)c1ccccn1	n	n	9.6	n	n	n	n
COc1ccc(S(=O)(=O)N2CCCCC2)cc1NC(=O)c1ccc(Cl)nc1	n	n	n	n	n	x	x
Cc1ccc(Nc2nc(N)c([N+](=O)[O-])c(NCc3ccco3)n2)cc1C	64.3	n	7.8	n	n	92.1	43.8
CC1=CC(C)(C)Nc2ccc(OC(=O)CN3C(=O)c4ccccc4C3=O)cc21	n	n	8.7	n	n	n	17.7
N#Cc1c(N)nc2c(c1-c1ccccc1)CCC2	n	n	8.2	n	n	62	35
CCCS(=O)(=O)NC(=O)C1(C)CCN(C(=O)c2nc(C)oc2C)C1 (stereo not drawn)	x	n	n	n	n	x	x
COc1cc(/C=N/Nc2nc3ccccc3[nH]c2=O)ccc1O	n	n	n	n	n	x	x
